# Results: ChEMBL document CHEMBL1131456, “Synthesis, pharmacological characterization, and quantitative structure-activity relationship analyses of 3,7,9,9-tetraalkylbispidines: derivatives with specific bradycardic activity” (J Med Chem, 1998)
# Experiments:
# Cavia porcellus [1] = species: Cavia porcellus; assay: In vitro activity in guinea pig atria as the functional refractory period (FRP), which is the shortest interval between a double stimulus causing a double contraction.
# Procedure, shortened: (§1)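 Isolated guinea pig atria in oxygenated buffer at 35 °C. Right atria beat spontaneously; left atria were paced at 2 Hz with 1 ms rectangular pulses and isometric contractions were recorded. Cumulative concentration–response curves were run with up to five concentrations. EC75/EC125 is the concentration giving a 25% decrease/increase from the predrug value, reported as the geometric mean of individual ECs.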
# Cavia porcellus [2] = species: Cavia porcellus; assay: In vitro activity in guinea pig atria was measured as the peak force of contraction (F) of a stimulated left atrium; format: functional; details: Cardiac atrium; procedure, shortened: as §1
# [3] = Partition coefficient (logP); format: physicochemical; details: octanol/water
# Procedure, shortened: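 Lipophilicity was measured by reversed-phase HPLC. Mobile phase was methanol/0.005 M phosphate buffer pH 4 (60/40) with 0.1% SDS and 0.1 M NaClO4, at 23.0 ± 0.5 °C, with UV detection at 205 nm.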
# Rattus norvegicus [4] = species: Rattus norvegicus; assay: Selectivity quotient (DAP125/HR75)
# Rattus norvegicus [5] = assay: In vivo activity in anesthetized rat was measured as the R alpha T-interval of the rat ECG which reflects the time from ventricular excitation to recovery; format: functional, Cardiac ventricle
# Procedure, shortened: (§2)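 Male Wistar rats (280–360 g) under urethane (1.25 g/kg ip), intubated and breathing spontaneously. Femoral arterial pressure was recorded with needle-electrode ECG, analysed every 30 s. Compound was given by continuous femoral-vein infusion at 0.1 mL/min, with concentration raised tenfold every 10 min (3 doses). ED75/ED125 is the dose giving a 25% decrease/increase from the predrug value, reported as the geometric mean of individual EDs.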
# Cavia porcellus [6] = species: Cavia porcellus; assay: Score point for the selectivity versus additional effect FRP.; format: functional
# Cavia porcellus [7] = species: Cavia porcellus; assay: Score value indicates selectivity versus the decrease in force of contraction; format: functional
# Cavia porcellus [8] = species: Cavia porcellus; assay: In vitro activity in guinea pig atria was measured as rate of spontaneously beating right atrium (SR) which reflects the activity of the sinus node; format: functional; details: Cardiac atrium; procedure, shortened: as §1
# Cavia porcellus [9] = species: Cavia porcellus; assay: Selectivity quotient (F75/SR75); format: functional
# Procedure, shortened: (§3)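 Atrial selectivity quotients were calculated from the guinea pig atrial EC values as F75/SR75 and FRP125/SR75.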
# Rattus norvegicus [10] = assay: In vivo activity in anesthetized rat was measured as heart rate which provides information on in vivo bradycardic activity; format: functional; procedure, shortened: as §2
# Rattus norvegicus [11] = species: Rattus norvegicus; assay: Score value indicates selectivity against the undesired effect on diastolic blood pressure; format: functional, Artery
# Rattus norvegicus [12] = species: Rattus norvegicus; assay: Total score (SS)
# Rattus norvegicus [13] = species: Rattus norvegicus; assay: Selectivity quotient (R&T125/HR75)
# Rattus norvegicus [14] = assay: In vivo activity in anesthetized rat was measured as the diastolic arterial pressure which provides information on the peripheral resistance of the cardiovascular system and selectivity regarding bradycardia; format: functional, Artery; procedure, shortened: as §2
# Rattus norvegicus [15] = species: Rattus norvegicus; assay: Score value indicates desire effect on heart rate; format: functional
# Cavia porcellus [16] = species: Cavia porcellus; assay: Score value indicates decrease of the sinus rate; format: functional
# Rattus norvegicus [17] = species: Rattus norvegicus; assay: Score point for the selectivity versus additional effect R&T interval.; format: functional
# Cavia porcellus [18] = species: Cavia porcellus; assay: Sum of the scores of decrease of the sinus rate and selectivity versus the decrease in force of contraction; format: functional
# Cavia porcellus [19] = species: Cavia porcellus; assay: Selectivity quotient (FRP125/SR75); format: functional; procedure, shortened: as §3
Structure (SMILES),EC125 (Cavia porcellus [1]) [µM],EC75 (Cavia porcellus [2]) [µM],logP [3],Selectivity quotient (Rattus norvegicus [4]),ED125 (Rattus norvegicus [5]) [µM/kg],Score (Cavia porcellus [6]),Score (Cavia porcellus [7]),EC75 (Cavia porcellus [8]) [µM],Selectivity quotient (Cavia porcellus [9]),ED75 (Rattus norvegicus [10]) [µM/kg],Score (Rattus norvegicus [11]),total score (SS) (Rattus norvegicus [12]),Selectivity quotient (Rattus norvegicus [13]),ED125 (Rattus norvegicus [14]) [µM/kg],Score (Rattus norvegicus [15]),Score (Cavia porcellus [16]),Score (Rattus norvegicus [17]),Score (Cavia porcellus [18]),Selectivity quotient (Cavia porcellus [19]),logP ([3]; read-out: logP)
CCCCCCCCCCN1CC2CN(CCCCCCCCCC)CC(C1)C2(C)C,85,105,9.64,,,,,,,,,,,,,,,,,
CCCCN1CC2CN(CCCC)CC(C1)C2(C)CC (configuration not stated),0.54,1.52,,0.12,0.61,5,-6,3.21,0.47,4.6,-5,1,0.13,0.57,6,4,5,-2,0.17,4.37
CCCCCCN1CC2CN(CCCCCC)CC(C1)C21CCCC1,0.44,3.07,,0.2,5.6,3,-3,,3.53,14,-4,-1,0.4,2.8,3,6,4,3,0.51,5.47
CCCCCCN1CC2CN(C)CC(C1)C2(CC)CC,0.84,17.5,,>4,3,,,,,25,-1,2,0.12,>106,3,,5,,,4.88
C=CCCN1CC2CN(CC(C)C)CC(C1)C2(CCC)CCC,0.73,23.1,,0.68,0.32,3,0,0.44,52.5,3.5,-3,3,0.09,2.4,6,6,6,6,1.66,5.32
C=CCCN1CC2CN(CCCC)CC(C1)C2(C)C,2.08,106,,0.37,0.7,3,0,1.21,87.6,5.9,-4,1,0.12,2.2,5,5,5,5,1.72,3.42
CCCCN1CC2CN(CCCC)CC(C1)C2(C)C,1,104,,0.04,0.57,4,0,3,35,5.3,-6,-1,0.11,0.2,5,4,5,4,0.33,3.88
C1CCC(CN2CC3CN(CC4CCCCC4)CC(C2)C32CCCCC2)CC1,0.62,2.65,,>3,12,6,-6,7.57,0.35,20,-2,1,0.6,>61,3,3,3,-3,0.08,7.43
CCCC1(C)C2CN(C(C)C)CC1CN(C(C)C)C2 (configuration not stated),2.63,211,,>8,0.53,3,0,1.99,106,4.5,-1,5,0.12,>36,6,5,5,5,1.32,3.53
CCCCN1CC2CN(CCCC)CC(C1)C21CCC1,0.63,56.1,,0.13,0.55,3,0,0.52,108,4.7,-5,1,0.12,0.6,6,6,5,6,1.21,4.24
C=CCN1CC2CN(CC=C)CC(C1)C2(C)C,4.3,> 215,,,,4,0,8.55,>25,,,,,,,3,,3,0.5,2.7
CCCCC1(CCCC)C2CN(CC3CCCCC3)CC1CN(C(C)C)C2,1.45,3.65,,>7,1.1,3,-5,1.9,1.92,9.3,-1,3,0.12,>66,4,5,5,0,0.76,7.61
C=CCCN1CC2CN(CCC=C)CC(C1)C2(C)C,1.87,> 215,,>6,0.94,3,0,1.21,>177,7.1,-1,4,0.13,>46,5,5,5,5,1.54,3.13
CN1CC2CN(C)CC(C1)C2(C)C,122,,,,,3,-5,,1,,,,,,,0,,-5,1,1.61
